The list is not random: actives were taken first. Their share in the collection is about 2.1%.
Pf gamet viab – P. falciparum stage V gametocyte viability inhibition. P. falciparum stage V gametocytes, ATP luminescence, 24 h. inhibition, % at 10.9 µM. 0.065% of 150,000 active. AID 743093;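 active = inhibition above the mean plus 3 SD of compounds within the control limits, set per campaign, cut at about 38% in these data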;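 note: 0% = DMSO wells and 100% = medium only without gametocytes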
Calpain2 inh – calpain II (pig) inhibition. 0.37% of 220,000 active. purified calpain II, fluorogenic peptide substrate, 30 min. inhibition, % at 16 µM;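 active = inhibition above about 50%, limit read from the data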
Wee1 degr inh – inhibitors of human Wee1 degradation | HeLa Luc-Wee1K328M stability, luciferase luminescence; 100% = proteasome inhibitor MG132 effect | reporter increase, % at 5 µM | 1.2% of 220,000 active | AID 1321;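 active = activation above the mean of all tested compounds plus 3 SD, set per screening run, cut at about 8.8% in these data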;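 note: cells exposed to compound for 20 h before luminescence read; 0% = DMSO alone and 100% = MG132 at 30 µM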
Target sequence (P30291 whole entry K328M): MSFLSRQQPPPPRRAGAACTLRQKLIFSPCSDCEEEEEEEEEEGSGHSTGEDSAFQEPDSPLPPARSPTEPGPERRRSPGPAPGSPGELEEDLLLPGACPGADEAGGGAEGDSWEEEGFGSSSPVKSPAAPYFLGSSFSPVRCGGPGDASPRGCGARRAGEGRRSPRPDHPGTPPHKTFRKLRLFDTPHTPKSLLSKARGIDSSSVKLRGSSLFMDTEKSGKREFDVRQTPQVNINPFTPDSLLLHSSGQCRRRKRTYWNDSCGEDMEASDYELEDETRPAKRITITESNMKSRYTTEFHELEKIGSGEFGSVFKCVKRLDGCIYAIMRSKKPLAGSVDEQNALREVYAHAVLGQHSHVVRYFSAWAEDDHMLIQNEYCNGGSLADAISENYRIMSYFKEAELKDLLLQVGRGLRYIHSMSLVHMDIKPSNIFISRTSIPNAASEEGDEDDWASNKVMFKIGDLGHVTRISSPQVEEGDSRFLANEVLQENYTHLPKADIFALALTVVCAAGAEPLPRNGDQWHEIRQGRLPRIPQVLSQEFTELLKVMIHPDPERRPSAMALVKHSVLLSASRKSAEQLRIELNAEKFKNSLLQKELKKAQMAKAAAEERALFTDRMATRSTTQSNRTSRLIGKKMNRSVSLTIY
RBBP9 inh – human RBBP9 hydrolase inhibition. AID 1515. 0.2% of 220,000 active. inhibition, % at 7.94 µM. O75884. recombinant RBBP9, FP-Rh probe fluorescence polarization;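 active = inhibition above the campaign mean of all tested compounds plus 3 SD, cut at about 14% in these data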;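 note: plate controls were DMSO wells with RBBP9 for no effect and wells lacking RBBP9 protein for full effect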
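Assay system: recombinant human RBBP9; Reagent: Serine-hydrolase probe FP-Rh, 375 nM pre-mixing; Doses: 7.94 µM single dose, 0.794% DMSO; Incubation: 30 min then 45 min, 25 °C; Detection: fluorescence polarization (mP), excitation 525 nm, emission 598 nm; Evaluation: percent inhibition from mP, scaled between DMSO and no-protein wells.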
TNF necrop inh – inhibitors of TNF-alpha induced necroptosis in Jurkat FADD-/- cells; Jurkat FADD-/- TNF necroptosis rescue, ATP luminescence, 24 h; 0 = TNF only, 100 = no-TNF cells; activation (protection from cell death), % at 10 µM; 0.068% of 220,000 active;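 active = activation, meaning protection from cell death, of at least 50% relative to plate controls; inactive = activation below 50%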;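 note: necroptosis triggered by 40 ng/mL TNF-alpha added together with compound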
zVAD death inh – L929 zVAD cell death inhibition; AID 1377; 0.38% of 220,000 active; L929 zVAD necroptosis rescue, ATP luminescence, 24 h; with zVAD 60 µM; viability rescue, % at 10 µM;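 active = activation, scaled between plate controls, above about 75%, limit read from the data; inactive = activation under that limit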;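 note: 0% = zVAD with DMSO and 100% = DMSO alone without zVAD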
RBBP9 confirm – human RBBP9 inhibition, confirmation. shares compounds with RBBP9 inh. recombinant RBBP9, FP-Rh probe fluorescence polarization. inhibition, % at 7.94 µM. 36% of 410 active;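 active = inhibition above the hit cutoff derived for the primary screen, cut at about 15% in these data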;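 note: 0% = RBBP9 with DMSO and 100% = wells lacking RBBP9 protein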
Starred values were filed as active, the others as inactive; x = no result shown.

SMILES	Pf gamet viab	Calpain2 inh	Wee1 degr inh	RBBP9 inh	TNF necrop inh	zVAD death inh	RBBP9 confirm
COc1c(Cl)cc(Cl)cc1/C=N/n1cnnc1	-6.2	-13.1	4.1	-0.7	-5.8	-0.4	x
CC(C(=O)NC1CCCC1)N(C(=O)c1snc(C(N)=O)c1N)c1ccc2c(c1)OCCO2 (stereo not drawn)	-13.4	-13.2	-1.3	-3.2	-1.5	0.0	x
CCN(CC(=O)NCc1cccs1)c1ccc(S(=O)(=O)N2CCOCC2)cn1	x	-22.3	-1.5	-1.3	0.9	0.1	x
Cc1cc(C)cc(-n2c(SC(C)C(=O)NCc3ccc4c(c3)OCO4)nc3ccccc3c2=O)c1 (stereo not drawn)	x	-7.1	-2.9	20.8*	1.5	0.8	1.4
O=C(O)c1cc(-c2c[nH]c3ccccc23)nc2ccc3ccccc3c12	-5.3	-265.4	-3.3	-2.5	0.2	0.7	x
CS(=O)(=O)NCCCNc1ccc(C(F)(F)F)cc1[N+](=O)[O-]	-18.1	8.2	-1.0	-8.3	-1.8	0.3	x
COc1ccc(OC)c(NC(=O)CSc2ncccc2C(=O)O)c1	7.8	-1.2	-1.2	-8.8	-0.8	0.3	x
CCOC(=O)C1(S(=O)(=O)c2ccc(Cl)cc2)CCN(Cc2ccc(C)cc2)CC1	-14.0	-26.7	-2.4	-1.7	-0.6	0.0	x
Cc1ccc(NCCCCO)cc1C	x	-26.2	-0.9	17.4*	0.2	0.4	6.7
O=c1oc2c(-c3ccc([N+](=O)[O-])cc3)cc(O)cc2s1	12.6	0.1	1.3	43.2*	-6.0	0.6	8.5
O=C1c2ccccc2-c2onc3ccc(N4CCCC4)c1c23	12.3	19.6	-4.7	45.9*	-0.5	17.1	15.7*
O=C1C=CC(=O)N1CCNc1ncc(C(F)(F)F)cc1Cl	-9.8	2.4	-1.8	32.6*	-10.4	38.0	30.8*
O=C(C1=C[C@H](c2csc3ccccc23)C[C@H](OCc2ccc(CO)cc2)O1)N1CCCCCCC1	-51.3	x	x	x	x	x	x
COC(=O)c1cc(NC(=S)N2CCN(C(=O)C3CCCO3)CC2)cc(C(=O)OC)c1 (stereo not drawn)	x	-20.1	-1.0	20.5*	0.1	-1.0	2.8
COc1ccc(/C=C/C(=O)NC(=S)NNC(=O)Cc2cccs2)cc1OC	1.6	-54.6	1.4	14.9*	-1.4	-0.4	9.3
Cc1cc2c(cc1C)N[C@]1(C[C@H]3CCCC(=O)N4CC[C@@H](C1)[C@@H]34)C(=NC(C)(C)CC(C)(C)C)N2	6.1	x	x	x	x	x	x
CC1C(=NO)C(C)C(c2ccccc2)NC1c1ccccc1 (stereo not drawn)	37.4	-11.2	0.9	-3.0	0.5	0.7	x
COc1cc(/C=C/c2ccc3c(Br)cc(Br)c(O)c3n2)ccc1O	x	-37.3	-3.0	16.9*	-12.6	0.2	47.3*
CCOCC(=O)Nc1ccccc1C(=O)N1CCOCC1	x	5.0	-1.7	0.3	-0.9	0.7	x
O=C(Cc1ccccc1)Nc1nnc(SCC(=O)NC2CCCC2)s1	-20.4	-30.1	-2.6	0.3	1.7	0.7	x
Cc1scc(C(=O)NNC(=S)NC(C)c2ccccc2)c1C (stereo not drawn)	-18.6	12.1	0.2	2.1	0.2	1.3	x
O=C(Oc1ccc(C(=S)N2CCC(O)CC2)cc1)c1ccc(Cl)cc1	4.3	23.4	5.3	19.7*	-1.7	-1.3	29.0*
Oc1ccc(/C=N/NC(=S)Nc2cccnc2)c(O)c1O	26.1	15.1	2.5	41.8*	-6.5	-1.1	52.5*
Cc1cc(C)c(S(=O)(=O)Nc2cc(SCC(=O)O)c(O)c3ccccc23)cc1C	x	-25.0	-1.8	16.0*	-6.5	2.8	49.2*
Cc1cc(C2=NNC(=NC3CC3)SC2)c(C)n1-c1ccccc1	x	6.4	-2.9	58.1*	-1.1	0.5	21.6*
Cc1ccc(CN(CC(=O)NC(C)(C)C)C(=O)CNC(=O)c2cccs2)cc1	-21.6	4.7	1.8	-6.2	0.9	-0.4	x
Cc1c(O)ccc(/C(Cc2ccc3ccccc3n2)=N\O)c1O	5.4	-6.4	0.5	40.8*	-7.2	0.0	46.7*
COc1ccc(-n2c(Cc3cccn3C)nnc2SCC(=O)NC2CCCC2)cc1	x	-21.8	-2.1	19.0*	1.7	-1.5	2.3

Source: PubChem BioAssay (several laboratories)
